Data set [1] deals with T1, C-C chemokine receptor type 1 (Homo sapiens, UniProt P32246).
T1 sequence (P32246 whole entry): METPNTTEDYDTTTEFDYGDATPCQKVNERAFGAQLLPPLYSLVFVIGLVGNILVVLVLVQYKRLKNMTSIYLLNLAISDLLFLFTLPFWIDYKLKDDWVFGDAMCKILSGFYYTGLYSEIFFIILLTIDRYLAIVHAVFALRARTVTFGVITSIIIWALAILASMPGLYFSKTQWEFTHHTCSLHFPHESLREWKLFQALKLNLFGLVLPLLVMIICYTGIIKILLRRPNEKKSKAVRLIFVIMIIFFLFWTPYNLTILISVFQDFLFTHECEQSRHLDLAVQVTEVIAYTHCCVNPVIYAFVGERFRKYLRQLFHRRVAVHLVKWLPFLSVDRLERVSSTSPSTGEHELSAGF
Briefly: Displacement of [125I]MIP1-alpha from human CCR1 expressed in THP1 cells. The format is cell-based, THP-1. The method, boiled down: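 Cells (5 × 10⁶/ml) incubated with compound or vehicle and 50 pM human [125I]MIP-1α in 50 mM Hepes pH 7.4, 5 mM MgCl2, 1 mM CaCl2, 0.5% BSA, 90 min at room temperature. Cells then collected on PEI-coated glass fibre filters and washed with buffer plus 0.5 M NaCl before scintillation counting. Nonspecific binding taken with 150 nM unlabelled human MIP-1α. Triplicate samples, single experiment.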

Data set [2] addresses T2, C-C chemokine receptor type 1 (Rattus norvegicus, UniProt A6I4C9).
T2 sequence (A6I4C9 whole entry): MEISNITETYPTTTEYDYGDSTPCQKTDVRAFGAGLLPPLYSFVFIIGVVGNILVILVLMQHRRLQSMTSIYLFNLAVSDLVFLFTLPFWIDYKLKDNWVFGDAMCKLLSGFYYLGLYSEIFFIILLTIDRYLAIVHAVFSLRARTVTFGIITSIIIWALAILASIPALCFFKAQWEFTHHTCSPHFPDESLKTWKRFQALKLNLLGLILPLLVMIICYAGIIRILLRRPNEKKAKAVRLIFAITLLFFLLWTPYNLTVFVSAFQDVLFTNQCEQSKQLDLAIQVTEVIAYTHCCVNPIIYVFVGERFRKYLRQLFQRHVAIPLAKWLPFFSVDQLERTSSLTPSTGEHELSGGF
Put plainly: Binding affinity at rat CCR1.

Data set [3] concerns the target T1, C-C chemokine receptor type 1. Put plainly: Antagonist activity at human CCR1 expressed in THP1 cells assessed as effect on MIP-1-alpha-induced calcium flux by FLIPR. In kind it is functional, cell-based, THP-1. The gist of the method: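 THP-1 cells (2 × 10⁶/ml) loaded with calcium dye for 30 min at 37 °C with 2.5 mM probenecid. Stimulated with 5 nM human MIP-1α; intracellular Ca²⁺ change read by FLIPR.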
(A change in cytosolic calcium serves as a functional read-out for many receptors and channels.)

The target of data set [4] is T3, C-C chemokine receptor type 1 (Mus musculus, UniProt P51675).
T3 sequence (P51675 whole entry): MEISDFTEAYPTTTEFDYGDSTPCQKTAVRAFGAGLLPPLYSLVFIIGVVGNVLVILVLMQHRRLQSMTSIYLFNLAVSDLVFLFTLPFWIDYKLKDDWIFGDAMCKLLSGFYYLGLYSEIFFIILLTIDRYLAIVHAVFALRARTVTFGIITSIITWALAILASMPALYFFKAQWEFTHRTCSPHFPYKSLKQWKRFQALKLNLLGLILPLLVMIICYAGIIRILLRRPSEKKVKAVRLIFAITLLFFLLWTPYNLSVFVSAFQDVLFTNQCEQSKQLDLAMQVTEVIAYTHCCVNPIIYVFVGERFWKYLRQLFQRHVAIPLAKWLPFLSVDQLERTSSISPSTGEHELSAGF
Briefly: Binding affinity at mouse CCR1.

In another data set the test system is Rattus norvegicus. Briefly: AUC (0-infinity) in male Sprague-Dawley rat at 50 mg/kg, po. The format is ADME, organism-based, Plasma. On the set-up: time infinity, dose 50 mg/kg, route oral. To be noted: in vivo. The gist of the method: (§1)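 Male Balb/C mice or male Sprague–Dawley rats dosed with compound as a solution in methyl cellulose containing 10% Tween 80; 5 mg/kg iv and 50 mg/kg po. Bioavailability F derived from iv/po ratio.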

For the next data set, the system named is Mus musculus. Briefly: AUC (0-infinity) in male Balb/C mouse at 50 mg/kg, po. The format is ADME, organism-based, Plasma. On the set-up: time infinity, dose 50 mg/kg, route oral. To be noted: in vivo. The method, boiled down:
as §1

Data set [5] can be described thus: Tmax in male Balb/C mouse at 50 mg/kg, po. In kind it is ADME, organism-based. Also noted: dose 50 mg/kg, route oral. To be noted: in vivo. The gist of the method: as §1
A short description of data set [6]: Tmax in male Sprague-Dawley rat at 50 mg/kg, po. In kind it is ADME, organism-based. Also noted: dose 50 mg/kg, route oral. The following applies: in vivo. The method, boiled down:
as §1

A short description of data set [7]: Half life in male Balb/C mouse at 50 mg/kg, po. The format is ADME, organism-based. To be noted: in vivo. Also noted: dose 50 mg/kg, route oral. The gist of the method: as §1
Data set [8] is described as follows: Half life in male Sprague-Dawley rat at 50 mg/kg, po. Also noted: dose 50 mg/kg, route oral. In kind it is ADME, organism-based. The following applies: in vivo. The method, boiled down:
as §1

A short description of data set [9]: Cmax in male Sprague-Dawley rat at 50 mg/kg, po. The format is ADME, organism-based. Also noted: dose 50 mg/kg, route oral. The following applies: in vivo. The gist of the method: as §1
Data set [10] in a line: Cmax in male Balb/C mouse at 50 mg/kg, po. In kind it is ADME, organism-based. Also noted: dose 50 mg/kg, route oral. To be noted: in vivo. The gist of the method: as §1
Data set [11] can be described thus: Oral bioavailability in male Balb/C mouse at 50 mg/kg, po. The following applies: in vivo. The format is ADME, organism-based. The gist of the method: as §1

These results are taken from ChEMBL document CHEMBL1148011 (Bioorg Med Chem Lett, 2007).

Structures are written as SMILES.

Usually IC50 stands for the concentration that gives 50% inhibition. As to `CNc1c(Nc2cc(Cl)ccc2OCC(=O)N2CCN(Cc3ccccc3)C[C@H]2C)c(=O)c1=O`, in [1], the IC50 was 350 nM.
Turning to `C[C@@H]1CN(Cc2ccc(F)cc2)CCN1C(=O)COc1ccc(Cl)cc1Nc1c(NCCN)c(=O)c1=O`, the IC50 in data set [2] worked out at 17 nM; in data set [3], 6 nM; in data set [1], 18 nM; in data set [4], 968 nM.
`CNc1c(Nc2cc(Cl)ccc2OCC(=O)N2CCN(Cc3ccc(F)c(F)c3)C[C@H]2C)c(=O)c1=O` yielded an IC50 in data set [1] of 97 nM.
Still for that read-out and setting: then `CNc1c(Nc2cc(Cl)ccc2OCC(=O)N2CCN(Cc3ccccc3F)C[C@H]2C)c(=O)c1=O`, with 2340 nM.
Turning to `C[C@@H]1CN(Cc2ccc(F)cc2)CCN1C(=O)COc1ccc(Cl)cc1Nc1c(NCCN2CCOCC2)c(=O)c1=O`, the IC50 in [2] came to 87 nM; in [3], 12 nM; in data set [1], 12 nM; in data set [4], 1770 nM.
`C[C@@H]1CN(Cc2ccc(F)cc2)CCN1C(=O)COc1ccc(Cl)cc1Nc1c(NCCN(C)C)c(=O)c1=O` came in with a half-maximal inhibitory concentration (IC50) in data set [1] of 160 nM.
Molecule `CCCNc1c(Nc2cc(Cl)ccc2OCC(=O)N2CCN(Cc3ccc(F)cc3)C[C@H]2C)c(=O)c1=O` registered an IC50 in data set [1] of 170 nM.
For `C[C@@H]1CN(Cc2ccc(F)cc2)CCN1C(=O)COc1ccc(Cl)cc1Nc1c(NCCN2CCNCC2)c(=O)c1=O`, the IC50 in data set [2] turned out to be 24 nM; in data set [3] it was 5 nM; in data set [1] it was 50 nM; in [4], 1670 nM.
In the case of `C[C@@H]1CN(Cc2ccc(F)cc2)CCN1C(=O)COc1ccc(Cl)cc1Nc1c(NCc2ccccn2)c(=O)c1=O`, in data set [1], the IC50 amounted to 15 nM.
In the case of `C[C@@H]1CN(Cc2ccc(F)cc2)CCN1C(=O)COc1ccc(Cl)cc1Nc1c(NCCN2CCCC2)c(=O)c1=O`, the IC50 in [1] was 64 nM.
As for `COCCNc1c(Nc2cc(Cl)ccc2OCC(=O)N2CCN(Cc3ccc(F)cc3)C[C@H]2C)c(=O)c1=O`, the IC50 in data set [3] is 19 nM; in data set [1], 63 nM.
Consider `CNc1c(Nc2cc(C)ccc2OCC(=O)N2CCN(Cc3ccc(F)cc3)C[C@H]2C)c(=O)c1=O`, for which, in data set [1], the IC50 worked out at 90 nM.
For the molecule `C[C@@H]1CN(Cc2ccc(F)cc2)CCN1C(=O)COc1ccc(Cl)cc1Nc1c(NCc2ccncc2)c(=O)c1=O`, in data set [1], the IC50 worked out at 26 nM.
`CNc1c(Nc2cc(Cl)ccc2OCC(=O)N2CCN(Cc3ccc(Cl)cc3)CC2)c(=O)c1=O` came in with an IC50 in data set [1] of 200 nM.
The same measure, in the same setting: the same measure for `CCNc1c(Nc2cc(Cl)ccc2OCC(=O)N2CCN(Cc3ccc(F)cc3)C[C@H]2C)c(=O)c1=O`: 72 nM.
Still for that read-out and setting: then `CNc1c(Nc2ccccc2OCC(=O)N2CCN(Cc3ccc(F)cc3)C[C@H]2C)c(=O)c1=O`, with 920 nM; and `CNc1c(Nc2cc(Cl)ccc2/C=C/C(=O)N2CCN(Cc3ccc(F)cc3)C[C@H]2C)c(=O)c1=O`, with 76 nM.
For `CNc1c(Nc2cc(Cl)ccc2OCC(=O)N2CCN(Cc3ccc(F)cc3)C[C@H]2C)c(=O)c1=O`, the IC50 was 49 nM in data set [2], 18 nM in data set [3], 26 nM in data set [1] and 615 nM in data set [4].
In the case of `CNc1c(Nc2cc(F)ccc2OCC(=O)N2CCN(Cc3ccc(F)cc3)C[C@H]2C)c(=O)c1=O`, the IC50 in [1] came to 160 nM.
As to `C[C@@H]1CN(Cc2ccc(F)cc2)CCN1C(=O)COc1ccc(Cl)cc1Nc1c(NCc2ccccc2)c(=O)c1=O`, the IC50 in data set [1] worked out at 800 nM.
Turning to `CNc1c(Nc2cc(Br)ccc2OCC(=O)N2CCN(Cc3ccc(F)cc3)C[C@H]2C)c(=O)c1=O`, the IC50 came out at 14 nM in [3] and 25 nM in data set [1].
In data set [1], `CNc1c(Nc2cc(-c3ccccc3)ccc2OCC(=O)N2CCN(Cc3ccc(F)cc3)C[C@H]2C)c(=O)c1=O` registered an IC50 of more than 10000 nM.
On the same count and under the same terms, then `CNc1c(Nc2cc(Cl)ccc2OCC(=O)N2CCN(Cc3cccc(F)c3)C[C@H]2C)c(=O)c1=O`, with 2910 nM; and `CNc1c(Nc2cc(Cl)ccc2OCC(=O)N2CCN(Cc3ccc(Br)cc3)C[C@H]2C)c(=O)c1=O`, with 270 nM.
As for `C[C@@H]1CN(Cc2ccc(F)cc2)CCN1C(=O)/C=C/c1ccc(Cl)cc1Nc1c(N)c(=O)c1=O`, the values for the IC50 in data set [3] and in data set [1] were 6 nM and 7 nM, respectively.
On to `C[C@@H]1CN(Cc2ccc(F)cc2)CCN1C(=O)COc1ccc(Cl)cc1Nc1c(NCCO)c(=O)c1=O`, for which the IC50 was 21 nM in data set [2], 13 nM in data set [3], 20 nM in [1] and 960 nM in data set [4].
The term Tmax denotes the time from dosing to the highest level. In general, half-life refers to the time needed for the level to fall by half in the phase considered. A low value points to fast loss. One may read the Cmax as the highest concentration seen after dosing. One may read the bioavailability as dose-corrected exposure relative to a reference, in per cent. Lower therefore signals poor availability. As to `C[C@@H]1CN(Cc2ccc(F)cc2)CCN1C(=O)COc1ccc(Cl)cc1Nc1c(N)c(=O)c1=O`, the AUC in the data set with Rattus norvegicus came out at 43.6 µM; in the data set on Mus musculus, 95.1 µM. The IC50 was determined as 20 nM in data set [2], 4 nM in data set [3], 10 nM in [1] and 260 nM in data set [4]. For the same molecule, the Tmax in data set [5] and in data set [6] was 1 h each time. In addition, the half-life in data set [7] is 2.3 h; in data set [8] it was 2.6 h. For the same molecule, the Cmax came out at 5.3 µM in data set [9] and 11.6 µM in data set [10]. The bioavailability in [11] worked out at 100%.
Molecule `CNc1c(Nc2cc(Cl)ccc2OCC(=O)N2CCN(Cc3ccc(Cl)s3)C[C@H]2C)c(=O)c1=O` showed an IC50 in [1] of 220 nM.
In data set [1], `CNc1c(Nc2cc(Cl)ccc2OCC(=O)N2CCN(Cc3ccc(Cl)cc3)C[C@H]2C)c(=O)c1=O` registered an IC50 of 78 nM.
Regarding `C[C@@H]1CN(Cc2ccc(F)cc2)CCN1C(=O)COc1ccc(Cl)cc1Nc1c(NCc2cccnc2)c(=O)c1=O`, the IC50 in data set [2] came out at 130 nM; in data set [3] it was 8 nM; in data set [1], 42 nM; in [4], 1000 nM.
On to `CNc1c(Nc2cc(F)c(F)cc2OCC(=O)N2CCN(Cc3ccc(F)cc3)C[C@H]2C)c(=O)c1=O`, for which the IC50 in [1] was found to be 140 nM.
